Results as given in ChEMBL document CHEMBL2321777, “Selective mGAT2 (BGT-1) GABA uptake inhibitors: design, synthesis, and pharmacological characterization” (J Med Chem, 2013).

Experiments:
[1] = target: T1, GABA transporter 4 (Mus musculus, UniProt P31650); assay: Inhibition of [3H]GABA uptake at mouse GAT4 expressed in HEK293 cells after 3 mins by scintillation counting analysis; type: cell-based
T1 sequence (P31650 whole entry): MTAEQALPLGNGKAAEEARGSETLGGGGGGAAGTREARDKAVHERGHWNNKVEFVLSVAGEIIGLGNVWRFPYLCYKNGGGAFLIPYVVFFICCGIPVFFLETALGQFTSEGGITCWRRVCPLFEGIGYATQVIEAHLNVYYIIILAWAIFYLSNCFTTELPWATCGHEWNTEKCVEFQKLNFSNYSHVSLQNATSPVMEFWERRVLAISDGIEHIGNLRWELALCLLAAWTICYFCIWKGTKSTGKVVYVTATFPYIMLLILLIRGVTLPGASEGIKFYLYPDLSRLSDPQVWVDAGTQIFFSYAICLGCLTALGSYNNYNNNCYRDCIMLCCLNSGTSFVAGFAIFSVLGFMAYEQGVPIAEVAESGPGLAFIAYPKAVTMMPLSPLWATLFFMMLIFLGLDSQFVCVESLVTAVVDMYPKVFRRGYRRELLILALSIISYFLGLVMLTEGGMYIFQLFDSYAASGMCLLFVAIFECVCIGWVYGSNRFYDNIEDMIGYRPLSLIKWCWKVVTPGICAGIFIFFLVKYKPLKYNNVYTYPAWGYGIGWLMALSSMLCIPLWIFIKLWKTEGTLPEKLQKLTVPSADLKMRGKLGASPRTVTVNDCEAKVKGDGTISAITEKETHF
How it was run: (§1)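 Uptake measured in primary mouse cortical astrocyte or neuron cultures, or in cells stably overexpressing the respective recombinant mGAT. Cells were incubated at 37 °C in phosphate-buffered saline with [3H]GABA (1 μCi/mL), 1 μM GABA and increasing inhibitor concentrations. After 3 min, uptake was stopped by automated washing. Cells were solubilized in scintillant, radioactivity was counted, and inhibition curves were analyzed.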

[2] = target: T2, GABA transporter 2 (Mus musculus, UniProt P31651); assay: Inhibition of [3H]GABA uptake at mouse GAT2 expressed in HEK293 cells after 3 mins by scintillation counting analysis; type: cell-based; how it was run: as §1
T2 sequence (P31651 whole entry): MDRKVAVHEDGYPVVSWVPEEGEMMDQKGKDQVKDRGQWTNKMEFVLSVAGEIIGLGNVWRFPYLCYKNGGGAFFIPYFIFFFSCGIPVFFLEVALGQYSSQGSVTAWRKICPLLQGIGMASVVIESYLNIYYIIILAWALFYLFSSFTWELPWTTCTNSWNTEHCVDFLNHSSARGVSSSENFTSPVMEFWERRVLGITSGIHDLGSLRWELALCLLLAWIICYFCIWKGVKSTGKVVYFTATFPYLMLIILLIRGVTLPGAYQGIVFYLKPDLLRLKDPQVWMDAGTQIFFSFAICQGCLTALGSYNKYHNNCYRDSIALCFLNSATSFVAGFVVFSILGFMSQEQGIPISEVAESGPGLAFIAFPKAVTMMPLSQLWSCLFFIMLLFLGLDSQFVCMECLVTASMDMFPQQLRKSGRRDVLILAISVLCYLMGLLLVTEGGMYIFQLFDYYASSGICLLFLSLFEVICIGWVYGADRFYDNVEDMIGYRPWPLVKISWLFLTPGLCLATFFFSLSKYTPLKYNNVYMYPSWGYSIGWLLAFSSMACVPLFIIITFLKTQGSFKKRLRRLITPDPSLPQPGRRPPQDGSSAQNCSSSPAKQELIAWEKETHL

[3] = target: T3, GABA transporter 3 (Mus musculus, UniProt P31649); assay: Inhibition of [3H]GABA uptake at mouse GAT3 expressed in HEK293 cells after 3 mins by scintillation counting analysis; type: cell-based; how it was run: as §1
T3 sequence (P31649 whole entry): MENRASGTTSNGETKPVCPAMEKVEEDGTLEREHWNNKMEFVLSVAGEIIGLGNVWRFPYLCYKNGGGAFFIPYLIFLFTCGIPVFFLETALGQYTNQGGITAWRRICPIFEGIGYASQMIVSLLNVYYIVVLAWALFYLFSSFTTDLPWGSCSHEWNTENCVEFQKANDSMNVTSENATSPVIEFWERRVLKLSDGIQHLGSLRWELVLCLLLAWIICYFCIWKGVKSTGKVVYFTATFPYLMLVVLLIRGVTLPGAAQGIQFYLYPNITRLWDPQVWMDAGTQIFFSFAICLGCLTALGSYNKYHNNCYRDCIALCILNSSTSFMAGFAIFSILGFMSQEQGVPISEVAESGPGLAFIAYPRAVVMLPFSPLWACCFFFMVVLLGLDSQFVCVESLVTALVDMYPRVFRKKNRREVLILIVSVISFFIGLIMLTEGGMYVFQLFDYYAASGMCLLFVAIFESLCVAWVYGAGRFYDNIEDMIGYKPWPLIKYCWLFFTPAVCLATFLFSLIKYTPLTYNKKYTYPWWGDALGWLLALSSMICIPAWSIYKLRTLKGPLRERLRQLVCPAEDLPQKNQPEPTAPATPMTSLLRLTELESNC

[4] = target: Sodium- and chloride-dependent GABA transporter 1 (Mus musculus, UniProt P31648); assay: Inhibition of [3H]GABA uptake at mouse GAT1 expressed in HEK293 cells after 3 mins by scintillation counting analysis; type: cell-based; how it was run: as §1
[5] = target: GABA transporter (Mus musculus); assay: Inhibition of [3H]GABA uptake in mouse neurons after 3 mins by scintillation counting analysis
[6] = target: GABA transporter (Mus musculus); assay: Inhibition of [3H]GABA uptake in mouse astrocytes after 3 mins by scintillation counting analysis
[7] = test system: Mus musculus; assay: Anticonvulsant activity in ip dosed audiogenic seizure susceptible Frings mouse model after 15 mins; type: functional
[8] = test system: Mus musculus; assay: Anticonvulsant activity in ip dosed audiogenic seizure susceptible Frings mouse model after 60 mins; type: functional; settings: 1 h

| SMILES | IC50 ([1]; read-out: IC50) [µM] | IC50 [2] [µM] | IC50 ([3]; read-out: IC50) [µM] | IC50 [4] [µM] | IC50 [5] [µM] | IC50 [6] [µM] | ED50 [7] [mg/kg] | IC50 ([1]; read-out: pIC50 (converted)) [µM] | IC50 ([3]; read-out: pIC50 (converted)) [µM] | ED50 [8] [mg/kg] |
| --- | --- | --- | --- | --- | --- | --- | --- | --- | --- | --- |
| CNC1CCCc2onc(O)c21 (centres undefined) | > 3000 | > 3000 | > 3000 | 450 | 405 | 48 |  |  |  |  |
| Cc1ccsc1C(=CCCN(C)C1CCCc2o[nH]c(=O)c21)c1sccc1C (centres undefined) | > 300 |  | > 300 | 7 |  |  |  |  |  |  |
| Cc1ccsc1C(=CCCN(C)C1C2C=CC(C2)C1C(=O)O)c1sccc1C (centres undefined) | > 300 | 144 | > 300 | 40 |  |  |  |  |  |  |
| Cc1ccsc1C(=CCCN(C)C1CCC=C1C(=O)O)c1sccc1C (centres undefined) | > 300 | 50 | > 300 | 17 |  |  |  |  |  |  |
| Cc1ccsc1C(=CCCN(C)C1CCCC=C1C(=O)O)c1sccc1C (centres undefined) | 286 | 45 | > 300 | 307 |  |  | 20.4 | 3470 |  |  |
| CNC1C2C=CC(C2)C1C(=O)O (centres undefined) | > 500 |  | > 500 | > 500 |  |  |  |  |  |  |
| CNC1CCCC=C1C(=O)O (centres undefined) | > 1000 |  | > 1000 | 423 |  |  |  |  |  |  |
| Cc1ccsc1C(=CCCN(C)[C@@H]1CCCC[C@@H]1C(=O)O)c1sccc1C (relative stereo) | > 300 | 50 | 281 | > 300 |  |  |  |  | 3550 |  |
| CN[C@@H]1CCCC[C@H]1C(=O)O (relative stereo) | > 3000 | > 3000 | > 3000 | > 3000 | > 300 | > 300 |  |  |  |  |
| CN[C@H]1CCCC[C@H]1C(=O)O (relative stereo) | > 3000 | > 3000 | > 3000 | > 3000 | > 300 | > 300 |  |  |  |  |
| Cc1ccsc1C(=CCCN(C)[C@H]1CCCC[C@@H]1C(=O)O)c1sccc1C (relative stereo) | > 300 | 36 | > 300 | 273 |  |  |  |  |  |  |
| Cc1ccsc1C(=CCCN1CCC[C@@H](C(=O)O)C1)c1sccc1C [TIAGABINE] | 800 |  | > 300 | 0.8 |  |  |  |  |  | 1.1 |
